What was measured:
MT4 [1] = assay: (§1) Concentration that reduced the MT-4 cell viability by 50%.; assay type: functional, Homo sapiens; conditions: Homo sapiens, MT4
In short: (§2)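 Mock-infected MT-4 cells, run in parallel with the antiviral assay, were exposed to compound. Viability on day 5 was read by MTT colorimetry. The value is the concentration lowering viability by 50%. Averages ± SD from at least two independent experiments.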

[2] = tested on: Simian immunodeficiency virus; assay: Concentration required to inhibit the viral (SIV mac251) cytopathic effect by 50% in MT-4 cells.; assay type: functional, organism-based, MT4; conditions: Simian immunodeficiency virus, mac251, MT4
In short: (§3)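 Virus-infected MT-4 cells cultured with serial compound dilutions; viability measured 5 days after infection by MTT tetrazolium colorimetric read-out. The value is the concentration protecting 50% of cells from viral cytopathic effect. Averages ± SD from at least two independent experiments. HIV-2 and SIV stocks came from infected MT-4 culture supernatants.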

[3] = tested on: Human immunodeficiency virus 1; assay: Concentration required to inhibit the viral (HIV-1 NNRTI resistant strain) cytopathic effect by 50% in MT-4 cells.; assay type: functional, organism-based; conditions: Human immunodeficiency virus 1, MT4
In short: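 MT-4 cells infected with HIV-1(III_B)-derived strain S0561945 (K103N + Y181C RT mutations, NNRTI-resistant). Cultured with varying compound concentrations; viability read on day 5 post-infection by MTT tetrazolium colorimetry. Value is the concentration giving 50% protection against virus-induced cytopathic effect. Cytotoxicity measured in parallel on mock-infected cells at day 5. Averages ± SD from at least two independent experiments.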

[4] = tested on: Human immunodeficiency virus 2; assay: Concentration required to inhibit the viral (HIV-2 ROD) cytopathic effect by 50% in MT-4 cells.; assay type: functional, organism-based, MT4; conditions: Human immunodeficiency virus 2, MT4; in short: as §3
[5] = tested on: Human immunodeficiency virus 1; assay: Concentration required to inhibit the viral (HIV-1 IIIB strain) cytopathic effect by 50% in MT-4 cells.; assay type: functional, organism-based; conditions: Human immunodeficiency virus 1, MT4; in short: as §3
[6] = tested on: Human immunodeficiency virus 1; assay: Concentration required to inhibit the viral (HIV-1 NL4.3 strain) cytopathic effect by 50% in MT-4 cells.; assay type: functional, organism-based; conditions: Human immunodeficiency virus 1, MT4; in short: as §3
MT4 [7] = assay: as §1; assay type: functional, cell-based; conditions: Homo sapiens; in short: as §2
C3H/3T3 [8] = assay: Tested for inhibitory concentration against MSV-Induced transformation of C3H/3T3 embryo murine fibroblast in vitro; assay type: functional, cell-based; conditions: Mus musculus
In short: (§4)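 C3H/3T3 cells seeded at 20 000 cells/mL and incubated 24 h, then infected with 80 focus-forming units of MSV for 120 min. Medium was then replaced with fresh medium containing test compound. Transformation was scored microscopically after 6 days.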

C3H/3T3 [9] = assay: Tested for minimum inhibitory concentration against MSV-Induced transformation of C3H/3T3 embryo murine fibroblast in vitro; assay type: functional; conditions: Mus musculus; in short: as §4
[10] = target: Human immunodeficiency virus type 1 reverse transcriptase (Human immunodeficiency virus 1) (UniProt Q72547); assay: Tested for the concentration required to inhibit recombinant HIV-1 reverse transcriptase using polyrC.oligodG as the template primer
In short: (§5)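 Recombinant HIV-1 RT assay. Template primer and labelled substrate were poly(rA).oligo(dT) with [³H]dTTP, or poly(rC).oligo(dG) with [³H]dGTP. Each radiolabelled dNTP was at 2.5 μM final in the reaction mixture.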

[11] = target: Human immunodeficiency virus type 1 reverse transcriptase (Human immunodeficiency virus 1) (UniProt Q72547); assay: Tested for the concentration required to inhibit recombinant HIV-1 reverse transcriptase using polyrA.oligodT as the template primer; in short: as §5

Row | Compound | CC50 (MT4 [1]) | IC50 [2] | IC50 [3] | IC50 [4] | IC50 [5] | IC50 [6] | CC50 (MT4 [7]) | IC50 (C3H/3T3 [8]) | MIC (C3H/3T3 [9]) | Concentration [10] | Concentration [11]
1 | SC1=NC(c2ccccc2)C(c2ccccc2)N1Nc1cccc(Cl)c1 (stereo unspecified) | 36.3 µM | > 36.3 µM | > 36.3 µM | > 36.3 µM | > 36.3 µM | > 36.3 µM | – | – | – | – | –
2 | CC1N=C(S)N(Nc2cccc([N+](=O)[O-])c2)C1c1ccccc1 (stereo unspecified) | 48.3 µM | 7.54 µM | 42.2 µM | > 48.3 µM | 7.29 µM | 11.2 µM | – | – | – | – | –
3 | CC(=O)c1ccc(C)cc1NC(C(N)=O)c1c(Cl)cccc1Cl (stereo unspecified) [LOVIRIDE] | – | > 10 µM | > 10 µM | > 10 µM | 0.014 µM | 0.006 µM | > 10 µM | – | – | – | –
4 | Cc1cc(C)cc(NN2C(S)=NC(C)C2c2ccccc2)c1 (stereo unspecified) | 194 µM | > 194 µM | > 194 µM | > 194 µM | 1.03 µM | 0.87 µM | – | – | – | – | –
5 | Cc1nc(S)n(Nc2cccc(Cl)c2)c1-c1cccc(Cl)c1 | 30.9 µM | 1.22 µM | 1.86 µM | 3.91 µM | 5 µM | 2.48 µM | – | > 11.4 µM | > 11.4 µM | – | –
6 | COc1cccc(NN2C(S)=NC(C)C2c2ccccc2)c1 (stereo unspecified) | 38 µM | > 38 µM | > 38 µM | > 38 µM | 4.78 µM | 9.79 µM | – | – | – | – | –
7 | CCC1N=C(S)N(Nc2cccc(C)c2)C1c1ccccc1 (stereo unspecified) | 53.6 µM | > 53.6 µM | ≥ 53.6 µM | > 53.6 µM | 17.6 µM | 12.8 µM | – | – | – | – | –
8 | Cc1cccc(NN2C(S)=NC(C)C2c2ccccc2)c1 (stereo unspecified) | 88.2 µM | 6.5 µM | 26.1 µM | > 35.7 µM | 1.56 µM | 2.17 µM | – | > 67.7 µM | > 67.7 µM | 105 µM | 125 µM
9 | Cc1nc(S)n(Nc2cccc3ccccc23)c1-c1ccccc1 | 32 µM | 4.68 µM | 11.9 µM | 5.1 µM | 5.55 µM | 6.58 µM | – | – | – | – | –
10 | CC1N=C(S)N(Nc2cccc(Cl)c2)C1c1cccc(C#N)c1 (stereo unspecified) | 99.4 µM | > 99.4 µM | > 99.4 µM | > 99.4 µM | ≥ 99.4 µM | 42 µM | – | – | – | – | –
11 | CC1N=C(S)N(Nc2cccc(Br)c2)C1c1ccccc1 (stereo unspecified) | 44.2 µM | 2.72 µM | 5.77 µM | > 44.2 µM | 9.96 µM | 4.52 µM | – | – | – | – | –
12 | CCC1N=C(S)N(Nc2cccc(Cl)c2)C1c1ccccc1 (stereo unspecified) | 39 µM | 3.88 µM | > 39 µM | > 39 µM | 9.06 µM | > 39 µM | – | > 12.1 µM | > 12.1 µM | – | –
13 | Cc1nc(S)n(Nc2cccc(Cl)c2)c1-c1ccc(Cl)cc1 | 40.8 µM | 7.71 µM | > 40.8 µM | > 40.8 µM | > 40.8 µM | > 40.8 µM | – | – | – | – | –
14 | CC1N=C(S)N(Nc2cccc(F)c2)C1c1ccccc1 (stereo unspecified) | 108 µM | 33.8 µM | ≥ 43.4 µM | > 108 µM | > 108 µM | 18.4 µM | – | – | – | – | –
15 | CC1N=C(S)N(Nc2cccc(Cl)c2)C1c1cccc(C(N)=O)c1 (stereo unspecified) | 42.2 µM | > 42.2 µM | – | > 42.2 µM | > 42.2 µM | > 42.2 µM | – | – | – | – | –
16 | Cc1ncn(Nc2cccc(Cl)c2)c1-c1cccc(C(=O)O)c1 | 161 µM | > 161 µM | – | > 161 µM | > 161 µM | > 161 µM | – | – | – | – | –

Row | Compound | CC50 (MT4 [1]) | IC50 [2] | IC50 [3] | IC50 [4] | IC50 [5] | IC50 [6] | CC50 (MT4 [7]) | IC50 (C3H/3T3 [8]) | MIC (C3H/3T3 [9]) | Concentration [10] | Concentration [11]
17 | Cc1ncn(Nc2cccc(Cl)c2)c1-c1cccc(C(N)=O)c1 | 260 µM | > 260 µM | – | > 260 µM | > 260 µM | > 260 µM | – | – | – | – | –
18 | COc1ccc(-c2c(C)nc(S)n2Nc2cccc(Cl)c2)cc1 | 38.7 µM | 10.1 µM | > 38.7 µM | > 38.7 µM | > 38.7 µM | > 38.7 µM | – | – | – | – | –
19 | CCc1ncn(Nc2cccc(C)c2)c1-c1ccccc1 | 27.9 µM | > 27.9 µM | – | > 27.9 µM | > 27.9 µM | > 27.9 µM | – | – | – | – | –
20 | Cc1nc(S)n(Nc2cccc(Cl)c2)c1-c1cccc(Br)c1 | 44 µM | 1.75 µM | 3 µM | 10.5 µM | 8.54 µM | 5.6 µM | – | – | – | – | –
21 | CC1N=C(S)N(Nc2cccc(Cl)c2)C1C (stereo unspecified) | 259 µM | > 259 µM | – | > 259 µM | > 259 µM | > 259 µM | – | – | – | – | –
22 | SC1=NC2CCCCC2N1Nc1cccc(Cl)c1 (stereo unspecified) | 126 µM | > 126 µM | – | > 126 µM | > 126 µM | > 126 µM | – | – | – | – | –
23 | CSc1nc(C)c(-c2ccccc2)n1Nc1cccc(Cl)c1 | 42.1 µM | > 42.1 µM | – | > 42.1 µM | > 42.1 µM | > 42.1 µM | – | – | – | – | –
24 | Cc1ccc(NN2C(S)=NC(C)C2c2ccccc2)cc1C (stereo unspecified) | 55.6 µM | 10.3 µM | > 55.6 µM | > 55.6 µM | 9.3 µM | 3.54 µM | – | > 64.6 µM | > 64.6 µM | – | –
25 | COC(=O)C1C(C)N=C(S)N1Nc1cccc(Cl)c1 (stereo unspecified) | 190 µM | > 190 µM | – | > 190 µM | > 190 µM | > 190 µM | – | – | – | – | –
26 | Cc1nc(S)n(Nc2cccc(Cl)c2)c1-c1ccccc1 | 66.7 µM | 8.2 µM | 9.72 µM | 8.11 µM | 6.39 µM | 8.99 µM | – | 38 µM | > 63.3 µM | – | –
27 | COC(=O)c1cccc(-c2c(C)ncn2Nc2cccc(Cl)c2)c1 | 33.1 µM | > 33.1 µM | – | > 33.1 µM | > 33.1 µM | > 33.1 µM | – | – | – | – | –
28 | Cc1cccc(NN2C(S)=NC(C(C)C)C2c2ccccc2)c1 (stereo unspecified) | 42.6 µM | > 42.6 µM | > 42.6 µM | > 42.6 µM | > 42.6 µM | > 42.6 µM | – | – | – | – | –
29 | COC(=O)c1cccc(C2C(C)N=C(S)N2Nc2cccc(Cl)c2)c1 (stereo unspecified) | 67.4 µM | > 67.4 µM | – | > 67.4 µM | > 67.4 µM | > 67.4 µM | – | – | – | – | –
30 | Cc1cccc(Nn2cnc(C)c2-c2cccc(C(N)=O)c2)c1 | 162 µM | > 162 µM | – | > 162 µM | > 162 µM | > 162 µM | – | – | – | – | –
31 | COc1cccc(Nn2cnc(C)c2-c2ccccc2)c1 | 34.4 µM | > 34.4 µM | – | > 34.4 µM | > 34.4 µM | > 34.4 µM | – | – | – | – | –

From ChEMBL document CHEMBL1144865, “N-aminoimidazole derivatives inhibiting retroviral replication via a yet unidentified mode of action” (J Med Chem, 2003)
